What was measured:
[1] = In-vitro drug release, dialysis bag diffusion method; format: physicochemical; settings: PBS pH 7.4
How it was run: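 Dialysis bag (MW 12,500 Da, ~2.4 nm pores), pre-soaked 24 h in pH 7.4 PBS, filled with 2 mL drug-loaded lipid-carrier dispersion and sealed. Suspended in 100 mL pH 7.4 PBS at 37 ± 1°C under sink conditions, agitated at 100 rpm for 48 h.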

[2] = test system: IL-2, IL-6, IL-1β, caspase-9; experiment: Proinflammatory cytokines and caspase-9 by ELISA; format: in vivo, Wistar rats; settings: DEN-induced rats
How it was run: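 IL-2, IL-6, IL-1β and caspase-9 were measured in hepatic tissue of DEN-induced HCC rats using commercial ELISA kits per manufacturer's instructions.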

[3] = Pharmacokinetic study, single i.v. injection; format: in vivo, Wistar rats; settings: male, Wistar, rat, plasma, iv, 10 mg/kg

- GF release ([1]; 48 hours): 95.63 ± 4.04%
- GF released ([1]; within 4 hours): approximately 80%
- AUC(0-inf) [3]: 41100 ± 13200 ng·h/mL
- AUC(0-t) [3]: 33300 ± 9550 ng·h/mL
- Cmax [3]: 7820 ± 1140 ng/mL
- MRT inf [3]: 12.2 ± 2 h
- half-life [3]: 7.66 ± 1.7 h
SMILES: COc1cc2ncnc(Nc3ccc(F)c(Cl)c3)c2cc1OCCCN1CCOCC1 [Gefitinib]
- caspase 9 levels [2]: increased significantly
